Test results taken from ChEMBL document CHEMBL3272249, “Esters of N-tert-butylarterenol. Long-acting new bronchodilators with reduced cardiac effects” (J Med Chem, 1976).

Key:
Canis familiaris [1] = assay: Cardiotoxicity in spontaneously respiring dog assessed as time of increase in heart rate at 20 to 100 mg/kg, iv relative to control; format: toxicity, organism-based, Canis lupus familiaris; parameters: dose 20-100 mg/kg, route intravenous; conditions: in vivo
Procedure, shortened: (§1)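 Anesthetized, spontaneously respiring dogs. Heart rate was taken from a lead II EKG, and blood pressure from the right femoral artery by transducer. The increase in heart rate (beats/min) was scored on a graded scale with more than 4 dogs per dose, and its duration was recorded. Drugs were dissolved fresh in distilled water, diluted in physiological saline and kept on ice.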

Canis familiaris [2] = assay: Bronchodilator activity in dog assessed as time of inhibition of carbachol or histamine-induced bronchoconstriction at 400 to 800 mg/kg, it relative to control; format: functional, Canis lupus familiaris; conditions: dose mg/kg 400-800; route endotracheal
Procedure, shortened: (§2)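 Dog airway model: anesthetized, cannulated via a nonbreathing valve, with airway pressure changes recorded after iv carbachol (2–4 μg/kg) or histamine diphosphate (20–50 μg/kg) challenge, each agonist in different animals. Compounds were given iv, intraduodenally or intratracheally from fresh aqueous stocks diluted in saline. Duration (h) of inhibition of induced bronchoconstriction was followed, and the two agonist datasets were pooled.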

Canis familiaris [3] = assay: Bronchodilator activity in dog assessed as time of inhibition of carbachol or histamine-induced bronchoconstriction at 20 to 100 mg/kg, iv relative to control; format: functional, Canis lupus familiaris; conditions: dose mg/kg 20-100; procedure, shortened: as §2
Canis familiaris [4] = assay: Bronchodilator activity in dog assessed as time of inhibition of carbachol or histamine-induced bronchoconstriction at 50 to 100 mg/kg, id relative to control; format: functional, Canis lupus familiaris; conditions: dose mg/kg 50-100; route intraduodenal
Procedure, shortened: (§3)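 Anesthetized dogs with an airway cannula and a nonbreathing valve. Bronchoconstriction was induced by iv carbachol (2–4 μg/kg) or histamine diphosphate (20–50 μg/kg) and read as change in airway pressure by transducer. Each compound was tested against both agonists in different dogs, and the results were combined and averaged. Effect is % inhibition of control constriction, with at least three dogs per dose. Drugs were dissolved fresh in distilled water, diluted in saline and kept on ice.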

Canis familiaris [5] = assay: Cardiotoxicity in spontaneously respiring dog assessed as degree of increase in heart rate at 20 to 100 mg/kg, iv relative to control; format: toxicity, organism-based, Canis lupus familiaris; parameters: dose 20-100 mg/kg, route intravenous; conditions: in vivo; procedure, shortened: as §1
Canis familiaris [6] = assay: Bronchodilator activity in dog assessed as degree of inhibition of carbachol or histamine-induced bronchoconstriction at 400 to 800 mg/kg, it relative to control; format: functional, Canis lupus familiaris; conditions: dose mg/kg 400-800; route endotracheal
Procedure, shortened: (§4)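 Anesthetized dogs, trachea cannulated with a nonbreathing valve. Bronchoconstriction induced by iv carbachol (2–4 μg/kg) or histamine diphosphate (20–50 μg/kg) in separate animals, and airway pressure recorded by transducer. Drug stocks were made fresh in distilled water, diluted in saline and kept on ice. Read-out was percent inhibition of control constriction, averaged over at least three dogs per dose at the higher dose. Carbachol and histamine data were combined.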

Canis familiaris [7] = assay: Bronchodilator activity in dog assessed as degree of inhibition of carbachol or histamine-induced bronchoconstriction at 20 to 100 mg/kg, iv relative to control; format: functional, Canis lupus familiaris; conditions: dose mg/kg 20-100; procedure, shortened: as §4
Canis familiaris [8] = assay: Bronchodilator activity in dog assessed as degree of inhibition of carbachol or histamine-induced bronchoconstriction at 50 to 100 mg/kg, id relative to control; format: functional, Canis lupus familiaris; conditions: dose mg/kg 50-100; route intraduodenal; procedure, shortened: as §4
Canis familiaris [9] = assay: Bronchodilator activity in dog assessed as time of inhibition of carbachol or histamine-induced bronchoconstriction at 5 mg/kg, iv relative to control; format: functional, Canis lupus familiaris; procedure, shortened: as §3
Canis familiaris [10] = assay: Bronchodilator activity in dog assessed as time of inhibition of carbachol or histamine-induced bronchoconstriction at 50 mg/kg, id relative to control; format: functional, Canis lupus familiaris; conditions: route intraduodenal; procedure, shortened: as §3
Canis familiaris [11] = assay: Bronchodilator activity in dog assessed as degree of inhibition of carbachol or histamine-induced bronchoconstriction at 5 mg/kg, iv relative to control; format: functional; conditions: Canis lupus familiaris; procedure, shortened: as §4
Canis familiaris [12] = assay: Bronchodilator activity in dog assessed as degree of inhibition of carbachol or histamine-induced bronchoconstriction at 50 mg/kg, id relative to control; format: functional; conditions: Canis lupus familiaris, route intraduodenal; procedure, shortened: as §4
Canis familiaris [13] = assay: Cardiotoxicity in spontaneously respiring dog assessed as degree of increase in heart rate at 200 mg/kg, iv relative to control; format: toxicity, organism-based, Canis lupus familiaris; parameters: dose 200 mg/kg, route intravenous; conditions: in vivo; procedure, shortened: as §1
Canis familiaris [14] = assay: Cardiotoxicity in spontaneously respiring dog assessed as time of increase in heart rate at 200 mg/kg, iv relative to control; format: toxicity, organism-based, Canis lupus familiaris; parameters: dose 200 mg/kg, route intravenous; conditions: in vivo; procedure, shortened: as §1
Canis familiaris [15] = assay: Bronchodilator activity in dog assessed as time of inhibition of carbachol or histamine-induced bronchoconstriction at 200 mg/kg, iv relative to control; format: functional, Canis lupus familiaris; procedure, shortened: as §2
Canis familiaris [16] = assay: Bronchodilator activity in dog assessed as time of inhibition of carbachol or histamine-induced bronchoconstriction at 100 to 200 mg/kg, id relative to control; format: functional, Canis lupus familiaris; conditions: dose mg/kg 100-200; route intraduodenal; procedure, shortened: as §2
Canis familiaris [17] = assay: Bronchodilator activity in dog assessed as time of inhibition of carbachol or histamine-induced bronchoconstriction at 430 to 860 mg/kg, it relative to control; format: functional, Canis lupus familiaris; conditions: dose mg/kg 430-860; route endotracheal; procedure, shortened: as §3
Canis familiaris [18] = assay: Bronchodilator activity in dog assessed as degree of inhibition of carbachol or histamine-induced bronchoconstriction at 200 mg/kg, iv relative to control; format: functional; conditions: Canis lupus familiaris; procedure, shortened: as §4
Canis familiaris [19] = assay: Bronchodilator activity in dog assessed as degree of inhibition of carbachol or histamine-induced bronchoconstriction at 100 to 200 mg/kg, id relative to control; format: functional, Canis lupus familiaris; conditions: dose mg/kg 100-200; route intraduodenal; procedure, shortened: as §4
Canis familiaris [20] = assay: Bronchodilator activity in dog assessed as degree of inhibition of carbachol or histamine-induced bronchoconstriction at 430 to 860 mg/kg, it relative to control; format: functional, Canis lupus familiaris; conditions: dose mg/kg 430-860; route endotracheal; procedure, shortened: as §4
Canis familiaris [21] = assay: Cardiotoxicity in spontaneously respiring dog assessed as degree of increase in heart rate at 100 to 200 mg/kg, iv relative to control; format: toxicity, organism-based, Canis lupus familiaris; parameters: dose 100-200 mg/kg, route intravenous; conditions: in vivo; procedure, shortened: as §1
Canis familiaris [22] = assay: Cardiotoxicity in spontaneously respiring dog assessed as time of increase in heart rate at 100 to 200 mg/kg, iv relative to control; format: toxicity, organism-based, Canis lupus familiaris; parameters: dose 100-200 mg/kg, route intravenous; conditions: in vivo; procedure, shortened: as §1
Canis familiaris [23] = assay: Bronchodilator activity in dog assessed as time of inhibition of carbachol or histamine-induced bronchoconstriction at 100 to 200 mg/kg, iv relative to control; format: functional, Canis lupus familiaris; conditions: dose mg/kg 100-200; procedure, shortened: as §2
Canis familiaris [24] = assay: Bronchodilator activity in dog assessed as degree of inhibition of carbachol or histamine-induced bronchoconstriction at 100 to 200 mg/kg, iv relative to control; format: functional, Canis lupus familiaris; conditions: dose mg/kg 100-200; procedure, shortened: as §4

CC(C)(C)NC[C@H](O)c1ccc(OC(=O)C(C)(C)C)c(OC(=O)C(C)(C)C)c1.Cl
Time (Canis familiaris [1]): < 2 h
Time (Canis familiaris [2]): <2 h
Time (Canis familiaris [3]): 3 h
Time (Canis familiaris [4]): 3 h
Activity (Canis familiaris [5]): 20 beats/min
inhibition (INH) (Canis familiaris [6]): 45%
inhibition (INH) (Canis familiaris [7]): >70%
inhibition (INH) (Canis familiaris [8]): >70%

CC(C)(C)NC[C@H](O)c1ccc(OC(=O)C2(C)CC2)c(OC(=O)C2(C)CC2)c1.Cl
Time (Canis familiaris [9]): <1 h
Time (Canis familiaris [10]): 2 h
inhibition in vivo at 5 mg/kg (Canis familiaris [11]): 45%
inhibition in vivo at 50 mg/kg (Canis familiaris [12]): 45%

CC(C)(C)CC(=O)Oc1ccc([C@@H](O)CNC(C)(C)C)cc1OC(=O)CC(C)(C)C.Cl
Activity (Canis familiaris [13]): 20%
Time (Canis familiaris [14]): < 1 h
Time (Canis familiaris [15]): >4 h
Time (Canis familiaris [16]): <5 h
Time (Canis familiaris [17]): <3 h
inhibition in vivo at 200 mg/kg (Canis familiaris [18]): > 70%
inhibition (INH) (Canis familiaris [19]): 45%
inhibition (INH) (Canis familiaris [20]): 20%

CC(C)(C)NC[C@H](O)c1ccc(OC(=O)C2CCCCC2)c(OC(=O)C2CCCCC2)c1.Cl
Activity (Canis familiaris [21]): 20%
Time (Canis familiaris [22]): < 3 h
Time (Canis familiaris [23]): <5 h
inhibition (INH) (Canis familiaris [24]): 45%
